The results in this text go back to article PMC3253528 (Journal of the American Chemical Society, 2011).

“And” between values parts separate entries of the source, which are not always exact repeats. Identical values can stand only once.

One data set can be described thus: dynamic light scattering. It counts as physicochemical. Particulars: DLS conc. 50 μM.
Another data set has as its target T1, procaspase-3 (Homo sapiens, UniProt P42574).
T1 sequence (P42574 1-277): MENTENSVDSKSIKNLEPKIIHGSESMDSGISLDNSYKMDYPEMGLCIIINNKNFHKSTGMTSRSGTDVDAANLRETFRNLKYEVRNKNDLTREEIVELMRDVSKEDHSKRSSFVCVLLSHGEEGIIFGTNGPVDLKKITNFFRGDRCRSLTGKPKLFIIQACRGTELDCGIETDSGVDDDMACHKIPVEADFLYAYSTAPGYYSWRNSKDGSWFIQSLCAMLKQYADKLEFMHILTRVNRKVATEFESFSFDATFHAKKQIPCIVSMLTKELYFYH
The experiment in a line: procaspase-3 self-activation assay. It counts as biochemical. In short, it runs like this:
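Known promiscuous enzyme-inhibiting aggregators (panel of six) were each tested for ability to activate wild-type procaspase-3. The self-activation assay is run at 37°C.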

Another data set concerns the target T2, caspase-3 (Homo sapiens, UniProt P42574).
T2 sequence (P42574 29-175 limits assumed): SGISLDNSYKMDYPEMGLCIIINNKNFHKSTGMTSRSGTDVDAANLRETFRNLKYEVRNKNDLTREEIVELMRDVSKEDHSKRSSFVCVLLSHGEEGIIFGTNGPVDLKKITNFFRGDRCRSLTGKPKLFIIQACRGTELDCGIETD
T2 sequence (P42574 176-277 limits assumed): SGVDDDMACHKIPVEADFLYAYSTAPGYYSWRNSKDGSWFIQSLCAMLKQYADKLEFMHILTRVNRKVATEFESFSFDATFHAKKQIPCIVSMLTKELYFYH
The experiment in a line: inhibition of mature caspase-3 by known aggregators. The data set is classed as biochemical.

As to `O=C1OC(c2cc(I)c(O)c(I)c2)(c2cc(I)c(O)c(I)c2)c2ccccc21` [TIPT, 3′,3″,5′,5″-tetraiodophenolpthalein], in the data set “dynamic light scattering” (25°C), the “DLS Intensity” value was 3903.5 kcps and 3903.5 ± 1423.0 kcps; the Radius is 71.1 nm and 71.1 ± 8.6 nm. In “dynamic light scattering” (37°C), the “DLS Intensity” value is 3933.2 ± 1369.0 kcps and the Radius turned out to be 76.7 ± 7.8 nm.

Turning to `Nc1c(/N=N/c2ccc(-c3ccc(/N=N/c4cc(S(=O)(=O)O)c5ccccc5c4N)cc3)cc2)cc(S(=O)(=O)O)c2ccccc12` [Congo red], the “activation of procaspase-3 by known aggregators” value on procaspase-3 is reported as “no activation”. Further, the “inhibition of mature caspase-3” value against caspase-3 is reported as “inhibited”.
